# Results collected from several papers.
# Lines come from different studies, so protocols differ.
# Target: Fibroblast growth factor receptor 2 (FGFR2, Homo sapiens, UniProt P21802)
SMILES,test,setting,measurement,value
O=c1[nH]c2ccccc2n1C1CCN(Cc2ccc(-c3[nH]c4cc5ncnc5cc4nc3-c3ccccc3)cc2)CC1,cell-free assay,0.5 µM,remaining signal,94.2%
COc1ncccc1-c1cnn2ccc(N3CCN(C(=O)OC(C)C)CC3)nc12,"binding, competition with immobilised ligand",1 µM,remaining binding,82%
Cn1cc(-c2cc(F)cc(N3CCn4c(cc5c4CCCC5)C3=O)c2CO)cc(Nc2ccc(N3CCN(C4COC4)CC3)cn2)c1=O,"enzyme activity, inhibitor",0.1 µM,inhibition,15%
Cn1cncc1[C@](O)(COc1ccc(C#N)cc1-c1ccc(OC(F)(F)F)cc1)c1ccc(C#N)cc1,"cell-free assay, competition with immobilised ligand",1 µM,remaining binding,86%
Cc1nn(C)cc1-c1nc2c(N3CCN(Cc4ccc(Cl)cc4)CC3)c(Cl)cnc2[nH]1,"binding, competition with immobilised ligand",1 µM,remaining binding,45%
C#Cc1n[nH]c2c(-c3cn([C@@H](C)c4ccccn4)c(=O)[nH]c3=O)cc(F)cc12,"enzyme activity, inhibitor",0.1 µM,inhibition,4.2%
COCc1c(-c2cc3cc(C)cc(OC)c3s2)c2c(N)ncnn2c1CN1CCNC(=O)C1,"cell-free assay, competition with immobilised ligand",1 µM,inhibition,99.8%
Nc1ncc(-c2nc(N3CCOCC3)nc(N3CCOCC3)n2)c(C(F)F)n1,"cell-free assay, competition with immobilised ligand",10 µM,remaining binding,90%
N#CC1(c2ccccn2)CCN(Cc2cc(C(=O)O)c(=O)n3ccccc23)CC1,"cell-free assay, competition with immobilised ligand",1 µM,remaining binding,100%
C#Cc1n[nH]c2c(-c3cn([C@@H](C)c4ccccc4)c(=O)[nH]c3=O)cc(F)cc12,"enzyme activity, inhibitor",0.1 µM,inhibition,1.6%
Cn1cc(-c2cccc(N3CCc4c(sc5c4CC(C)(C)C5)C3=O)c2CO)cc(Nc2ccncn2)c1=O,"enzyme activity, inhibitor",1 µM,inhibition,14%
CC(C)(C)c1cc(C=C(C#N)C#N)cc(Br)c1O,"enzyme activity, inhibitor",0.5 µM,remaining activity,96.4%
